Bioassay records as filed in PubChem.
Shown are actives, neighbours in structure and some others; about 2.1% of the full set was active somewhere.
beta cell repl: induces beta-cell replication in MIN6 cells; proliferation, % at 10 µM; AID 2380; hit rate 0.29% among 330,000; MIN6 cells proliferation, ATPlite luminescence, 48 h; cells starved in 0.2% serum; 100% = growth in 10% serum;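 active = compounds whose signal lies at least 3.5 SD above the mean of all wells on their plate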;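 also: 0% = DMSO-treated cells in low-serum medium and 100% = 10% serum control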
iPSC survival up: hiPSC single-cell survival enhancement; ATPlite luminescence; 100% = ROCK inhibitor wells, 0% = DMSO; survival enhancement, % at 20 µM; hit rate 0.044% among 360,000; AID 602274; in the data active = survival enhancement above about 18%;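 also: cells exposed to compounds for 16 hours before the ATP read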
CRFBP-R2 agonist: CRF-BP/CRF-R2 complex agonism; HEK293 CRF-R2/CRF-BP, calcium dye fluorescence (FLIPR); percent of saturating CRF peptide response; hit rate 0.46% among 350,000; AID 588473; activation, % at 13.2 µM;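 active = activation of at least 50%, plus an integration ratio under a set limit after plate pattern correction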;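 also: plate controls were neutral control wells without compound for no effect and CRF at EC100 for full effect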
Cardio protect: protects H9c2 cardiomyocytes from peroxide injury; H2O2 injury protection, ATPLite, 2 h; protection from H2O2 cell death, % at 20 µM; hit rate 0.63% among 360,000; AID 588492;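 active = compounds giving at least 50% protection of heart cells from peroxide-induced death in the single-dose screen, raw or plate-pattern-corrected value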;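 also: 0% = DMSO wells with peroxide and 100% = DMSO wells without peroxide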
UCH37 DUB inh: blocks the human deubiquitinase UCH37. Q9Y5K5. purified proteasome/UCH37, Ub-AMC cleavage fluorescence. inhibition, % (concentration not given with the values). hit rate 0.33% among 330,000;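 active = mean inhibition over replicate wells above about 20%, limit read from the data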;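 also: 0% = compound-free wells with enzyme and 100% = wells lacking proteasome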
Target sequence (Q9Y5K5 whole entry, looked up): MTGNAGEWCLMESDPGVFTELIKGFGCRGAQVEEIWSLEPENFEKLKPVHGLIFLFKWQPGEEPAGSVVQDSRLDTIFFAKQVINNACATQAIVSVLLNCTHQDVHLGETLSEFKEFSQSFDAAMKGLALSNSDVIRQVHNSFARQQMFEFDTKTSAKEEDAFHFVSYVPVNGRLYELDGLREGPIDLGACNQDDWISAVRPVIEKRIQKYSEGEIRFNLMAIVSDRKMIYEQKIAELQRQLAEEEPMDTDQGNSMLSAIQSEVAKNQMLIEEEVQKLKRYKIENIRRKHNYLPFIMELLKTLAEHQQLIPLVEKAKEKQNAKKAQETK
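Material: human UCH37 enzyme supplied as purified proteasome complex. Measure: % inhibition of Ub-AMC cleavage fluorescence. Medium: pH 7.4 Tris-HCl (50 mM) with ovalbumin, ATP-MgCl2, DTT. Times: 30 min preincubation with enzyme, 25 min cleavage at room temperature. Detection: AMC fluorescence intensity at 355/460 nm.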
CRFR2-BP antag: antagonists of CRF-binding protein/CRF-R2 receptor complex. HEK293 CRF-R2/CRF-BP, CRF-induced calcium fluorescence. inhibition, % at 11.8 µM. hit rate 0.59% among 350,000;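 active = inhibition of the ligand-induced calcium signal above about 50% at the single tested concentration, limit read from the data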
* hit, by the source's call; . = no result shown.

SMILES	beta cell repl	iPSC survival up	CRFBP-R2 agonist	Cardio protect	UCH37 DUB inh	CRFR2-BP antag
CC(SCc1ccccc1)C(=O)Nc1ccc(F)cc1 (stereo not drawn)	-1.9	1.6	-2.5	-16.0	5.4	10.9
COc1cc(/C=C/C=C2/CC/C(=C/C=C/c3ccc(O)c(OC)c3)C2=O)ccc1O	.	0.7	11.1	26.6	.	-15.8
Cc1ccc(OCC(=O)NNC(=S)NC(=O)C(C)(C)C)c(Br)c1	-4.7	0.2	84.5*	-1.0	1.0	-18.5
COC(=O)c1ccccc1NCc1cc(=O)oc2cc(O)c(O)cc12	-3.5	-0.7	0.7	67.2*	-32.2	-3.7
CSCCC(NC(=O)c1cccc(C)c1)C(=O)NCc1cccs1 (stereo not drawn)	0.3	-0.4	-0.9	9.5	-0.6	-5.7
Cn1c(=O)c2[nH]c(NN=Cc3ccc(Br)cc3)nc2n(C)c1=O	.	5.6	4.2	57.5*	-10.3	-14.4
COc1cc(-c2ccc3oc(-c4ccsc4)cc(=O)c3c2)cc(OC)c1OC	-5.7	-1.6	-2.5	55.9*	4.0	1.9
CCOC(=O)C1(CC2CCCCO2)CCN(Cc2nccn2-c2cccc(C)c2)CC1 (stereo not drawn)	1.0	1.9	0.3	3.8	7.2	6.6
O=C(Cn1nc(Cc2ccncc2)c2ccccc2c1=O)N1CCc2ccccc2C1	-0.9	-3.1	1.1	32.1	20.1*	-15.8
COCc1cc(C)nc(SCC(=O)Oc2ccccc2)c1C#N	3.3	-0.1	2.2	5.2	-3.8	4.4
CCN(CC)S(=O)(=O)c1cccc(C(=O)NN=Cc2ccccn2)c1	.	.	.	.	0.8	.
Cc1ccc(-c2oc3ccccc3c(=O)c2O)cc1	-7.0	2.6	35.6	73.5*	-0.5	-33.5
COc1cccc(C=c2sc(=C(C#N)C(=O)N3CCOCC3)n(-c3ccccc3)c2=O)c1	.	.	.	.	-20.6	.
Cc1ccc(CN2CCN(N=Cc3cc(Br)cc(Br)c3O)CC2)c(C)c1	.	.	.	.	3.2	.
Cc1[nH]c(=O)[nH]c(=O)c1C=NNC(=O)CCNC(=O)OC(C)(C)C	.	.	.	.	1.0	.
CCc1ccccc1N1C(=O)C2CC(C)=C(C)CC2C1=O (stereo not drawn)	-3.0	1.4	-0.2	-1.4	-0.5	50.2*
COc1ccc(CC(=O)O/N=C(\N)c2cccc([N+](=O)[O-])c2)cc1	0.0	0.5	-3.2	-6.0	2.2	67.1*
O=C(NCc1ccco1)c1cc([N+](=O)[O-])ccc1Cl	-0.1	-0.7	2.3	9.6	6.0	7.7
CC(C)(C)OC(=O)N1CCN(c2ccc(CNC(=O)c3ccc(Cl)cc3)cc2)CC1	-3.3	3.4	1.6	-9.6	0.6	50.1*
c1ccc(N2CCN(c3nc4ccccc4n4cnnc34)CC2)cc1	1.5	-1.0	-1.5	23.4	-9.3	-7.9
Cc1ccc(-c2n[nH]c(=O)c3ccccc23)cc1S(=O)(=O)Nc1ccccc1	0.0	1.1	1.0	83.2*	1.2	-13.9
O=C(/C=C/c1cccs1)NC(=S)NNC(=O)c1ccccc1O	-5.3	-2.2	62.6*	26.3	4.7	-14.4
CC(C)c1ccc(-n2cccc2/C=C2/C(=N)N3C=CSC3=NC2=O)cc1	-2.7	2.2	-0.3	26.8	-53.6	8.4
S=c1[nH]nc(-c2ccco2)n1N=Cc1ccc(Cl)c(Cl)c1	.	.	.	.	0.5	.
COc1ccc(C2CC(c3ccc(Br)cc3)=NN2C(=O)CCC(=O)O)cc1OC (stereo not drawn)	2.5	0.1	-0.4	7.9	.	56.3*
SMILES	beta cell repl	iPSC survival up	CRFBP-R2 agonist	Cardio protect	UCH37 DUB inh	CRFR2-BP antag
COc1ccc(C=NNc2nc3c([nH]2)c(=O)n(C)c(=O)n3C)cc1	.	-0.2	-2.0	72.9*	4.1	-6.7
CNC(=O)N(O)C1N(N=Cc2ccccc2OC)C(=S)SC1(C)C (stereo not drawn)	.	.	.	.	9.7	.
NC(=NOC(=O)Cc1cccs1)c1ccc([N+](=O)[O-])cc1	.	.	.	.	-3.0	.
O=C1OCCN1C(=O)[C@H]1[C@H](c2ccc([N+](=O)[O-])cc2)C(c2ccc(F)cc2)=NN1c1ccccc1	.	2.6	4.0	33.7	7.1	-6.7
COC(=O)NN1C(=O)C(c2ccccc2)=C(c2ccc(Cl)cc2)C1=O	-1.4	-0.8	-4.0	-1.8	0.6	50.6*
O=C(O)c1ccc(C2SCC(=O)N2Cc2ccccc2)cc1 (stereo not drawn)	-1.1	1.3	0.9	-5.0	-3.2	-4.5
Cc1[nH]c2ccccc2c1/C=N/NC(=O)c1cc(-c2cccs2)[nH]n1	-2.7	-0.9	-0.3	51.0*	.	-6.5
NC(=S)NN=Cc1ccccc1[N+](=O)[O-]	.	.	.	.	2.9	.
N=C(N)SCc1nc2ccccc2c(=O)n1-c1ccccc1Cl	-4.7	1.1	-1.6	8.9	-18.3	-8.6
Cc1ccc(C(=O)Nc2cccnc2Cl)cc1Cl	3.0	0.4	-0.8	3.2	1.9	5.1
COc1cccc(-c2nn3c(-c4ccccn4)nnc3s2)c1	-2.2	-1.6	-1.2	57.2*	0.9	5.3
COC(=O)C1=C(C)NC(=O)NC1c1ccc(N2CCC(c3ccccc3)=N2)cc1 (stereo not drawn)	-1.7	0.7	-0.8	-1.8	-269.6	-19.9
Cn1c(C(=O)NCc2cccs2)cc2c(=O)n(C)c3ccccc3c21	-3.1	-1.0	1.4	68.4*	2.4	8.1
CC1Cc2ccccc2N1C(=O)Cn1nc(C(=O)O)c2ccccc2c1=O (stereo not drawn)	-0.9	2.1	0.3	53.4*	-0.5	-4.4
CCOC(=O)c1[nH]c(C)c(/C(O)=C2\C(=O)C(=O)N(CCN(C)C)C2c2ccncc2)c1C (stereo not drawn)	2.6	0.6	0.1	-5.6	29.2*	-10.3
Cc1cc(C)c2nc3sc(=Cc4ccc(-c5ccccc5C(=O)O)o4)c(=O)n3c2c1	.	-2.4	.	5.4	.	.
Cc1ccc(S(=O)(=O)N(CC(=O)NCc2ccco2)Cc2ccccc2F)cc1	.	-3.8	-2.4	11.4	6.8	89.4*
CC(=NNS(=O)(=O)c1ccc(C)c([N+](=O)[O-])c1)c1cccs1	.	.	.	.	4.1	.
CCn1c(SCC(=O)NN=Cc2cc(OC)c(OC)c(OC)c2)nc2ccccc21	.	.	.	.	2.1	.
ON=Cc1ccc(-c2cc(Cl)ccc2Cl)o1	.	.	.	.	0.3	.
COc1cc(C2Nc3cc(C)c(C)cc3NC3=C2C(=O)CC(C)(C)C3)ccc1OC(C)=O (stereo not drawn)	-0.5	0.1	4.3	1.1	13.1	12.1
CC[C@@H](C(=O)[C@@H](C)[C@@H](O)[C@H](C)CCc1ccc(C)c(O)c1C(=O)O)[C@H]1O[C@](CC)([C@H]2CC[C@](O)(CC)[C@H](C)O2)C[C@@H]1C	-7.9	-4.1	118.4*	-44.4	-0.1	-2.4
CCCn1c(=O)c(C(=O)NNC(=O)c2ccccc2[N+](=O)[O-])c(O)c2ccccc21	-6.2	0.2	.	-3.1	.	.
CSCCC(NC(=O)c1cccc(C)c1)C(=O)NNC(=O)c1cccs1 (stereo not drawn)	-0.3	-0.4	-0.5	5.5	0.9	65.5*
O=C(CCC(=O)Nc1ccc(F)cc1)NN=Cc1ccc(F)cc1	.	.	.	.	4.8	.
CC(OC(=O)Cn1[nH]c(=O)c2ccccc2c1=O)C(=O)Nc1ccc(F)cc1 (stereo not drawn)	2.5	0.3	1.8	61.7*	6.0	-18.6
CC1(C)CC(NCCN2CCN(C3=CC(=C(C#N)C#N)CC(C)(C)C3)CC2)=CC(=C(C#N)C#N)C1	-4.8	1.4	-0.8	56.1*	4.8	-5.0
